Compound activity deposited in PubChem BioAssay by The Scripps Research Institute Molecular Screening Center.
This is a sample that favours compounds with a hit; in the whole collection about 4% have one here.
OX1R antag-1 – OX1R (human) antagonism | OX1R-expressing cells, FRET antagonist read-out | hit rate 1.8% among 330,000 | AID 485270 | inhibition, % at 6.6 µM; in the data active means inhibition mostly above about 38%, no sharp cut-off; inactive means mostly below about 40%;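 further: 0% = agonist challenge alone and 100% = reference antagonist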
CHO parental Ca – counter-screen for OX1R antagonists: effect in parental CHO cells; hit rate 0.63% among 330,000; parental CHO-K1, ATP-induced calcium, Fluo-8 fluorescence; AID 463079; inhibition, % at 5.6 µM;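 active means inhibition above that plate's mean sample inhibition plus 3 SD, cut at about 26% in these data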;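 further: 0% = ATP-challenged DMSO wells and 100% = DMSO wells without ATP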
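Assay system: untransfected parental CHO cell line. Also added: ATP agonist challenge. Dosing: one dose, 5.6 µM nominal. Measured by: Fluo-8 fluorescence. Read-out: % inhibition. Benchmarks: ATP wells versus no-ATP DMSO wells. Repeats: no replicates.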
TAAR1 agonist – human TAAR1 agonism | CHO RD-HGA16 TAAR1, Fluo-8 calcium fluorescence; vehicle wells 0%, saturating PEA agonist 100% | activation, % at 3 µM | hit rate 0.99% among 360,000;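 active means activation above the mean activation of all test compounds in the run plus 3 SD, cut at about 38% in these data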
Target sequence (Q96RJ0 whole entry, looked up): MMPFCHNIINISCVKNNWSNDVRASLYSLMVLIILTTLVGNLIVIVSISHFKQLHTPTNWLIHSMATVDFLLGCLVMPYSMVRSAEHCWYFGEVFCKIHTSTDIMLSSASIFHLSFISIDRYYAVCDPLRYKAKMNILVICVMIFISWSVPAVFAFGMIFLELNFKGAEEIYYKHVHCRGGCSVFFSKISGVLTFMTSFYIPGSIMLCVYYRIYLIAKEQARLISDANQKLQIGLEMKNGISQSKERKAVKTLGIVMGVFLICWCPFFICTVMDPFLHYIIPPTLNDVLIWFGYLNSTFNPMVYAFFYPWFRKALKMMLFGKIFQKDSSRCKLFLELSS
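test system = CHO RD-HGA16 cells carrying human TAAR1 plus Gα16 | schedule = 17-24 h seeding, 75 min 37 °C dye, 30 min RT | compound dosing = 3 µM single concentration | control set = DMSO and PEA EC100 | replicates = n 1 | signal = Fluo-8 fluorescence, 5 s baseline then 140 s kinetic read | measure = percent activation vs PEA EC100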
OX1R antag-2 – blocks the human orexin 1 receptor; CHO/OX1R cells, Fluo-8 calcium fluorescence, orexin A; inhibition, % at 5 µM; hit rate 0.43% among 330,000; AID 434989;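 active means inhibition above its plate's threshold, mean inhibition of all tested compounds on the plate plus 3 SD, cut at about 37% in these data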;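 further: 0% = orexin A challenge wells and 100% = SB-334867-A antagonist wells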
TAAR1 antagonist – human TAAR1 antagonism | Q96RJ0 | CHO RD-HGA16 TAAR1, Fluo-8 calcium fluorescence, antagonist | inhibition, % at 3 µM | hit rate 1.5% among 360,000;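 active means inhibition above a per-plate cutoff, the mean inhibition of test compounds on that plate plus 3 SD, cut at about 49% in these data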;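 further: 0% = DMSO plus EC80 beta-PEA response and 100% = DMSO alone without agonist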
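Test system – hTAAR1-expressing CHO RD-HGA16 cells, Gα16-coupled · Reagent – β-PEA at EC80 concentration, post-compound challenge · Compound dosing – 3 µM, single point · Timing – 140 s kinetic read after compound, 140 s after agonist · Detection – Fluo-8 intracellular calcium dye fluorescence, real-time kinetic reads · Control set – DMSO and EC80 PEA controls · Repeats – n of 1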
nonsel antag count – nonselective antagonism, TAAR1 counter-screen; shares compounds with TAAR1 antagonist; counterscreen cell line, calcium fluorescence, antagonist mode; inhibition, % at 3 µM; hit rate 77% among 2,400; AID 651780; in the data active means inhibition above about 22%;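 further: CHO-Ga16 host cells stimulated with ATP at an EC80 level; 0% = agonist EC80 plus vehicle and 100% = vehicle without agonist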
TAAR1 antag conf – confirmation of human TAAR1 antagonists | shares compounds with TAAR1 antagonist | TAAR1-expressing cells, fluorescence antagonist read-out | inhibition, % at 3 µM | hit rate 40% among 2,400; in the data active means inhibition above about 49%;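 further: CHO-Ga16 host cells challenged with agonist PEA near its EC80; 0% = agonist at EC80 plus vehicle and 100% = vehicle with no agonist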
Ga16 nonsel ag – counter-screen for TAAR1 antagonists: nonselective Ga16 agonists. hit rate 18% among 2,400. shares compounds with TAAR1 antagonist. Ga16-expressing cells, calcium fluorescence, agonist counterscreen. activation, % at 3 µM; in the data active means activation above about 12%;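 further: 0% = vehicle wells and 100% = saturating stimulus response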
TAAR1 ag counter – activates human TAAR1 in antagonist counter-screen; shares compounds with TAAR1 antagonist; hTAAR1 cell line, fluorescence activation, agonist mode; activation, % at 3 µM; hit rate 2% among 2,400; in the data active means activation above about 37%;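 further: CHO cells stably expressing TAAR1 with calcium dye readout; 0% = DMSO vehicle and 100% = full agonist response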
Numbers without * were called inactive; x = no result shown.

SMILES	OX1R antag-1	CHO parental Ca	TAAR1 agonist	OX1R antag-2	TAAR1 antagonist	nonsel antag count	TAAR1 antag conf	Ga16 nonsel ag	TAAR1 ag counter
CC1C(=O)C(C)C(c2ccccc2)N(N=O)C1c1ccccc1 (stereo not given)	x	x	-2	x	-36	x	x	x	x
Cc1ccc(OCC(=O)NNc2c3ccccc3nc3ccccc23)cc1	53	-21	7	-3	70*	33*	49*	7	6
Cc1cccc(C(=O)NN2C(=O)C3C(c4ccccc4)C=CC(c4ccccc4)C3C2=O)c1 (stereo not given)	14	5	24	11	92*	54*	60*	14*	9
O=C(Nc1ccccc1[N+](=O)[O-])c1cc2ccccc2nc1Cl	11	6	2	-2	1	x	x	x	x
CCCCNCc1cc2ccccc2o1	18	-9	2	-9	103*	-2	-1	7	18
COc1ccc(NC(=O)Nc2nc(C(N)CC(C)C)cs2)cc1 (stereo not given)	x	x	5	x	2	x	x	x	x
C=C1[C@@H](CCO)N(S(=O)C(C)(C)C)C[C@@H]1C (stereo not given in full)	x	x	0	x	1	x	x	x	x
Cc1cccc(C)c1NC(=O)CN(Cc1ccccc1)Cc1ccccc1	x	x	16	x	62*	23*	26	4	9
O=C1NC(=O)c2cc([N+](=O)[O-])cc3cccc1c23	x	x	0	x	2	x	x	x	x
Cc1ccc(Cl)cc1NC(=O)Nn1cnnc1	2	-4	1	0	62*	2	-1	0	0
COc1cc(NC(=O)[C@@H]2CCCN(S(=O)(=O)c3cccc4cccnc34)C2)cc(OC)c1OC	35	-22	20	-27	51*	29*	40	8	5
CC1(C)c2[nH]c3ccccc3c2C[C@@H]2C(=O)N(Cc3ccc(F)cc3)C(=O)N21	4	-19	23	-34	67*	34*	50*	7	10
O=C(Nc1ccccc1)Nc1ccc(Cl)c([N+](=O)[O-])c1	33	10	33	5	-6	x	x	x	x
CCCCN(C)C(=O)C(Cc1ccccc1)NS(=O)(=O)c1ccc2c(c1)c(=O)n(C)c(=O)n2C (stereo not given)	9	-11	22	-12	67*	31*	46	11	13
COc1ccc(CC(=O)N(Cc2ccccc2)c2ccccc2)cc1S(=O)(=O)N1CCOCC1	58*	-12	18	-7	82*	32*	55*	15*	15
CC(C)=N/N=C1/NC(=O)C(c2ccccc2)S1 (stereo not given)	x	x	34	x	55*	7	0	7	8
COC(=O)CNC(c1ccccc1)c1cc(Cl)ccc1NC(=O)c1cccc(Cl)c1 (stereo not given)	46	-15	-1	-15	87*	11	34	2	6
C/C(=N\NC(=O)c1ccccc1OCCOc1ccccc1)c1ccccc1F	x	x	1	x	60*	5	33	3	9
COc1cc2c(cc1OC)C(c1ccccc1)=NCC2	17	-4	-1	-15	-7	x	x	x	x
Cc1cnc(C(=O)OCC(=O)Nc2ccc(Oc3ccccc3)cc2)cn1	7	-2	-3	-11	4	x	x	x	x
COc1cccc(NC(=O)CSC2=NN3CCCC(=O)N=C3S2)c1	23	-22	3	-24	104*	2	6	5	5
O=C(N/N=C/c1ccccc1C(F)(F)F)c1ccc2nc[nH]c2c1	17	-6	1	-2	12	x	x	x	x
O=C(CCn1c(=O)oc2ccccc21)N(Cc1ccccc1)c1ccccc1	-11	-11	3	-40	69*	23*	50*	6	5
O=S(=O)(NC1CC1)c1ccccc1	-9	6	3	-21	0	x	x	x	x
O=C(O)c1ccc(N/N=C/c2ccc(OC(=O)c3cccc(Cl)c3)cc2)cc1	6	-8	20	-7	84*	48*	60*	8	13
SMILES	OX1R antag-1	CHO parental Ca	TAAR1 agonist	OX1R antag-2	TAAR1 antagonist	nonsel antag count	TAAR1 antag conf	Ga16 nonsel ag	TAAR1 ag counter
CCN1C(=O)c2cccc3c(S(=O)(=O)N(C(=O)c4ccncc4)c4ccc(OC)cc4)ccc1c23	61	-4	13	1	66*	31*	43	6	4
Cc1ccc(NC(=O)/C(=C/c2cccs2)NC(=O)c2ccco2)c(C)c1	8	-11	2	-16	0	x	x	x	x
O=C(NCC(c1ccco1)N1CCCCC1)c1ccc(NS(=O)(=O)c2ccc(F)cc2)cc1 (stereo not given)	11	-10	2	-10	-3	x	x	x	x
Cc1nc(SCC(=O)c2ccccc2)c(C#N)c(-c2ccco2)c1C(=O)NCc1ccco1	28	1	25	-20	62*	35*	58*	10	7
CC(=O)Nc1ccc(OS(=O)(=O)c2ccc(C(C)(C)C)cc2)cc1	22	-11	x	-6	x	x	x	x	x
CCOC(=O)C1CCCN(S(=O)(=O)c2ccccc2)C1 (stereo not given)	17	-4	6	-21	3	x	x	x	x
CSCCC(Nc1ncnc2ccc(Br)cc12)C(=O)O (stereo not given)	-12	4	3	4	3	x	x	x	x
O=C(/C=C/c1ccccc1)Nc1cccc(C(=O)NCCc2ccccc2)c1	x	x	13	x	68*	37*	57*	8	6
CC(C)(C)OC(=O)N1Cc2[nH]c3ccccc3c2C[C@@H]1C(=O)O	-4	-2	15	-6	7	x	x	x	x
O=C(Nc1nc(-c2ccccc2)cs1)C1COc2ccccc2O1 (stereo not given)	20	1	-3	-23	9	x	x	x	x
O=C(NCC1CCCO1)c1ccc(Br)s1 (stereo not given)	15	-2	1	-13	10	x	x	x	x
COc1cccc(CN2CC(C(=O)NCc3ccc(C)o3)CCC2=O)c1 (stereo not given)	x	x	5	x	-19	x	x	x	x
